Results published in ChEMBL document CHEMBL4680074, “Structure and Property Guided Design in the Identification of PRMT5 Tool Compound EPZ015666” (ACS Med Chem Lett, 2016).

Legend:
PRMT5/MEP50 complex = PRMT5/MEP50 complex (Homo sapiens, UniProt O14744); assay: Inhibition of human full length FLAG-tagged PRMT5/human His6-tagged MEP50 expressed in baculovirus-infected Sf9 cells assessed as reduction in tritium incorporation into peptide substrate using human Histone H4 (1 to 15 residues) and [3H]SAM as substrate preincubated with enzyme and H4 for 30 mins followed by [3H]SAM addition and measured after 120 mins by radioactive flashplate assay
Sequence of PRMT5/MEP50 complex (O14744 whole entry, the tested form may be a part): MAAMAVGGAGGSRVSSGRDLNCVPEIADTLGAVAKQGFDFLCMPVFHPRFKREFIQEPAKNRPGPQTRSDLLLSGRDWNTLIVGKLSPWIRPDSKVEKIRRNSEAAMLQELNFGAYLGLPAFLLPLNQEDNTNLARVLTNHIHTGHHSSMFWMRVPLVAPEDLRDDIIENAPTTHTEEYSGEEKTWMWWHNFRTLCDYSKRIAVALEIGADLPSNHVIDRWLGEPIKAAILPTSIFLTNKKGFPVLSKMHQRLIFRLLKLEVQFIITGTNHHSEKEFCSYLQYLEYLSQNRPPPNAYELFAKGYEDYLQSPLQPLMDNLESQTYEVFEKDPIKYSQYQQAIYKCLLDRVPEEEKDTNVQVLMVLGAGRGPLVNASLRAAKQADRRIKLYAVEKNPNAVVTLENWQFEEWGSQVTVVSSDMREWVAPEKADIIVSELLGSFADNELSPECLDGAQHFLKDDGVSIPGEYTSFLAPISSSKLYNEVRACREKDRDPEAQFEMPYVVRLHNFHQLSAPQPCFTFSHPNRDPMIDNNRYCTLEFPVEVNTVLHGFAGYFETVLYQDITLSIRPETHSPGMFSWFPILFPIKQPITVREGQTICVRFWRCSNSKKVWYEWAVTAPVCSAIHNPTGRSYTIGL
Sequence of PRMT5/MEP50 complex (Q9BQA1 whole entry, further chain, the tested form may be a part): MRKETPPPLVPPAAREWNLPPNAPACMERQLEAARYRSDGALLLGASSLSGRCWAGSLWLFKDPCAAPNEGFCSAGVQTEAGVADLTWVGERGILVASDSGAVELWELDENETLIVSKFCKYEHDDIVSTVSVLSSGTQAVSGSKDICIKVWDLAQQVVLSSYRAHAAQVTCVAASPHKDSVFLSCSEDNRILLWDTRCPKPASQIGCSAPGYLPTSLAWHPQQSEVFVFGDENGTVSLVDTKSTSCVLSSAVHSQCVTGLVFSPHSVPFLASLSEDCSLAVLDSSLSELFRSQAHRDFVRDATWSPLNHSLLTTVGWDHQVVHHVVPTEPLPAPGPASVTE

[1] = biological target: Protein arginine N-methyltransferase 5 (Homo sapiens, UniProt O14744); assay: Inhibition of PRMT5 in human Z138 cells assessed as reduction in symmetrical dimethylation of arginine containing substrate using SmD3 as substrate incubated for 4 days by In-cell western assay; type: cell-based
Sequence of Protein arginine N-methyltransferase 5 (O14744 whole entry): as the sequence (O14744 whole entry, the tested form may be a part) above

Z-138 = assay: Antiproliferative activity against human Z138 cells incubated for 5 days by cell titer-glo assay; type: functional, cell-based; conditions: Z-138, 120 h
[2] = Protein binding in CD-1 mouse plasma; type: ADME, cell-free; conditions: read-out: PPB (converted)
[3] = Time during which unbound drug concentration exceeds IC90 for inhibition of PRMT5 in human Z138 cells in CD-1 mouse at 100 mg/kg, po; type: organism-based; conditions: in vivo
Outline: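 Male CD-1 mice received single oral doses of 10 and 100 mg/kg, and plasma concentration was profiled over time. Unbound concentration was compared with the cellular methyl-mark IC90 after correction for plasma protein binding in mouse plasma. The value is the time this unbound level stayed at or above that IC90.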

IC50 (PRMT5/MEP50 complex) [nM]	IC50 [1] [nM]	fraction unbound [2]	Time [3] [h]	SMILES	IC50 (Z-138) [nM]
33	180	–	–	Cn1cnc2ccc(-c3ccnc(NCC(O)CN4CCc5ccccc5C4)c3)cc21 (stereo not given)	2100
95	406	–	–	O=C(NC[C@@H](O)CN1CCc2ccccc2C1)c1cccc(-c2ccccn2)c1	18700
18	13	–	–	O=C(NC[C@H](O)CN1CCc2ccccc2C1)c1cccc(NC2CCOCC2)c1	384
13	32	–	–	O=C(NC[C@H](O)CN1CCc2ccccc2C1)c1cccc(-c2ccccn2)c1	890
73	435	–	–	Cn1cnc2ccc(-c3cccc(OCC(O)CN4CCc5ccccc5C4)c3)cc21 (stereo not given)	4260
–	–	0.7	12	O=C(NC[C@H](O)CN1CCc2ccccc2C1)c1cc(NC2COC2)ncn1	–
13	37	–	–	O=C(NCC(O)CN1CCc2ccccc2C1)c1cccc(-c2ccccn2)c1 (racemic)	1680

Further lines, the compound ahead of its results:

SMILES	IC50 (PRMT5/MEP50 complex) [nM]	IC50 [1] [nM]	fraction unbound [2]	Time [3] [h]	IC50 (Z-138) [nM]
OC(COc1cccc(CNC2CCCC2)c1)CN1CCc2ccccc2C1 (stereo not given)	326	–	–	–	–
OC(COc1cccc(CNC2CCCC2)c1)CN1Cc2ccccc2C1 (stereo not given)	7450	–	–	–	–
O=C(COc1cccc2cccnc12)NC[C@@H](O)CN1CCc2ccccc2C1	11	16	–	–	451
O=C(COc1cccc2cccnc12)NC[C@H](O)CN1CCc2ccccc2C1	144	327	–	–	12600
COc1cc2c(cc1OC)CN(CC(O)COc1cccc(CNC3CCCC3)c1)CC2 (stereo not given)	> 50000	–	–	–	–
O=C(NC[C@H](O)CN1CCc2ccccc2C1)c1ccnc(NC2CCC2)c1	–	–	–	–	62
CN(Cc1ccccc1)CC(O)COc1cccc(CNC2CCCC2)c1 (stereo not given)	26800	–	–	–	–
OC(COc1cccc(CNC2CCCC2)c1)CN1CCc2ccncc2C1 (stereo not given)	> 50000	–	–	–	–
O=C(COc1cccc2cccnc12)NCC(O)CN1CCc2ccccc2C1 (racemic)	23	36	–	–	428
